Results taken from ChEMBL document CHEMBL1123959, “Orally active hydroxamic acid inhibitors of leukotriene biosynthesis” (J Med Chem, 1988).
Blank lines part the entries; values can stand above or below the compound they belong to.

Experiments:
Rattus norvegicus [1] = species on record: Rattus norvegicus; assay: Effective dosage to inhibit leukotriene biosynthesis in rat peritoneal anaphylaxis model; assay type: functional
Procedure, shortened: (§1)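 Rats were primed ip with rabbit antibody to bovine serum albumin and challenged ip with BSA 3 h later. Inhibitors were given orally by gavage 1 h before challenge. Rats were killed 15 min after challenge, and peritoneal fluid leukotrienes were measured by radioimmunoassay. ED50 is given with 95% confidence limits. Percent inhibition at a fixed dose is the mean ± SEM (n = 8).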

[2] = target: T1, Polyunsaturated fatty acid 5-lipoxygenase (Rattus norvegicus, UniProt P12527); assay: In vitro inhibition of 5-lipoxygenase in RBL-1 cells; assay type: cell-based
T1 sequence (P12527 whole entry): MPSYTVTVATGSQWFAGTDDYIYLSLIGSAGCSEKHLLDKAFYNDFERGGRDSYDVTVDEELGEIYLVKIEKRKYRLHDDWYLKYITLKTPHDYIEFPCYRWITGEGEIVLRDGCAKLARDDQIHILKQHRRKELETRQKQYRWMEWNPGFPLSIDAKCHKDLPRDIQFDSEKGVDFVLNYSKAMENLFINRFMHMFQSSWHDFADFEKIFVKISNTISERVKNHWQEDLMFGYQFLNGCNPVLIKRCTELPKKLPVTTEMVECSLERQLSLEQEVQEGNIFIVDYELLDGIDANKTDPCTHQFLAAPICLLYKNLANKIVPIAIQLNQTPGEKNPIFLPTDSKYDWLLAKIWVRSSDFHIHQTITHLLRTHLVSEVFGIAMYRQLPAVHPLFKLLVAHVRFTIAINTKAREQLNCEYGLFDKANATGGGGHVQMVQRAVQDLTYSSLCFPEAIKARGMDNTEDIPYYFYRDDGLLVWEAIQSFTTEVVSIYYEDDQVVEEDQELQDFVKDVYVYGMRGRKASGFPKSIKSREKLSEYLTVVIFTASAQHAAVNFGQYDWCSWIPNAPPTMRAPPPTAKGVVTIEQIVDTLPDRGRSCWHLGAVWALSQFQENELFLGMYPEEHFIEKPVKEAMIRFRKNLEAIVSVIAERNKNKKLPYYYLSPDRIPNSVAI
Procedure, shortened: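 The enzyme was 5-lipoxygenase in the 2000g supernatant of RBL-1 cell homogenate. IC50 is reported with 95% confidence limits.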

Rattus norvegicus [3] = assay: Plasma concentration after 3h of peroral administration at 100 mg/kg was determined in rats; assay type: functional, organism-based; parameters: dose 100 mg/kg
Procedure, shortened: (§2)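 Rats received 100 mg/kg orally by gavage. Blood was drawn from a lateral tail vein at the set times, and plasma was separated by centrifugation. Proteins were precipitated with methanol, and compound was quantified by HPLC with UV detection at its absorbance maximum. Values are the average of two determinations ± range.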

Rattus norvegicus [4] = assay: Plasma concentration after 1 hr of peroral administration at 100 mg/kg was determined in rats; assay type: functional, organism-based; parameters: dose 100 mg/kg; procedure, shortened: as §2
Rattus norvegicus [5] = assay: Plasma concentration after 6 hr of peroral administration at 100 mg/kg was determined in rats; assay type: functional, organism-based; parameters: dose 100 mg/kg; procedure, shortened: as §2
Rattus norvegicus [6] = assay: Percentage inhibition of leukotriene biosynthesis in rat peritoneal anaphylaxis model at 100 mg/kg; assay type: functional; procedure, shortened: as §1

SMILES: CC(=O)N(O)C(C)c1ccc2ccccc2c1 (stereo not drawn)
ED50 (Rattus norvegicus [1]): 19 mg/kg
IC50 [2]: 540 nM
Plasma concentration (Rattus norvegicus [3]): 26 µM
Plasma concentration (Rattus norvegicus [4]): 91 µM
Plasma concentration (Rattus norvegicus [5]): 33 µM

SMILES: CC(=O)N(O)C(C)c1ccc(OCc2ccccc2)cc1 (stereo not drawn)
ED50 (Rattus norvegicus [1]): 8 mg/kg
IC50 [2]: 370 nM
Plasma concentration (Rattus norvegicus [3]): 140 µM
Plasma concentration (Rattus norvegicus [4]): 110 µM
Plasma concentration (Rattus norvegicus [5]): 95 µM

SMILES: CCCCOc1ccc(C(C)N(O)C(C)=O)cc1 (stereo not drawn)
ED50 (Rattus norvegicus [1]): 17 mg/kg
IC50 [2]: 790 nM
Plasma concentration (Rattus norvegicus [3]): 71 µM
Plasma concentration (Rattus norvegicus [4]): 92 µM
Plasma concentration (Rattus norvegicus [5]): 13 µM

SMILES: CC(C(=O)N(C)O)c1ccc(OCc2ccccc2)cc1 (stereo not drawn)
ED50 (Rattus norvegicus [1]): 40 mg/kg
Plasma concentration (Rattus norvegicus [3]): 5.8 µM
Plasma concentration (Rattus norvegicus [4]): 8 µM
Plasma concentration (Rattus norvegicus [5]): 3.8 µM

SMILES: CC(C(=O)N(C)O)c1ccc2ccccc2c1 (stereo not drawn)
IC50 [2]: 590 nM
Plasma concentration (Rattus norvegicus [3]): 13 µM
Plasma concentration (Rattus norvegicus [4]): 37 µM
Plasma concentration (Rattus norvegicus [5]): 1.4 µM

Now from value to compound, other results behind:

IC50 [2]: 420 nM
SMILES: CC(=O)N(O)C(C)c1ccc(CC(C)C)cc1 (stereo not drawn)
ED50 (Rattus norvegicus [1]): 24 mg/kg
Plasma concentration (Rattus norvegicus [3]): 10 µM
Plasma concentration (Rattus norvegicus [4]): 21 µM
Plasma concentration (Rattus norvegicus [5]): 5 µM

IC50 [2]: 290 nM
SMILES: CC(C)Cc1ccc(C(C)C(=O)N(C)O)cc1 (stereo not drawn)
Plasma concentration (Rattus norvegicus [3]): < 9 µM
Plasma concentration (Rattus norvegicus [4]): < 9 µM
inhibition in vivo at 100 mg/kg (Rattus norvegicus [6]): 65%
Plasma concentration (Rattus norvegicus [5]): < 9 µM

IC50 [2]: 780 nM
SMILES: CCCCOc1ccc(C(C)C(=O)N(C)O)cc1 (stereo not drawn)
Plasma concentration (Rattus norvegicus [3]): 7.3 µM
Plasma concentration (Rattus norvegicus [4]): 58 µM
inhibition in vivo at 100 mg/kg (Rattus norvegicus [6]): 62%
Plasma concentration (Rattus norvegicus [5]): 3.2 µM
